Source: PubChem BioAssay (several laboratories)
In the library only some 2.1% were active in any assay of this set; here they are far more common.
C2C12 statin: suppressors of statin myotoxicity in C2C12 myotubes, primary screen, cell-based, single point, plate reader; C2C12 myotubes + simvastatin, ATP luminescence, 48 h; scaled: DMSO 0, geranylgeraniol control 100; rescue of ATP level, % at 7.49 µM; 330,000 tested, 0.78% active; AID 602340, 2012;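 active means mean ATP rescue above about 67%, or every replicate alone reaching that limit, limit read from the data, passing the limit was not always enough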;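 further: myotubes were challenged with 10 µM simvastatin during compound exposure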
ARFGAP1 inhibitor: inhibitors of rat ARFGAP1 GAP activity, primary screen, biochemical, fluorescence polarization, GDP tracer. 360,000 tested, 0.26% active. inhibition, % at 16.5 µM. ADP-ribosylation factor GTPase-activating protein 1 (Rattus norvegicus), Q62848. Arfgap1-stimulated ARF1 GTP hydrolysis, GDP FP detection;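 active means inhibition above a per-plate limit, mean inhibition of low control wells plus 3 SD, cut at about 25% in these data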;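 further: 0% = DMSO wells with enzyme and 100% = wells lacking Arfgap1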
Target sequence (Q62848 1-136 limits assumed): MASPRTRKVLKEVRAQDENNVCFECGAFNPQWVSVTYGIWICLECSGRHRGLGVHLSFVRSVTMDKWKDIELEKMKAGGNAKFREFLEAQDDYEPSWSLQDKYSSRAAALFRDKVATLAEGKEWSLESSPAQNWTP
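System: truncated rat Arfgap1 GAP domain / Benchmarks: high control wells lacking Arfgap1, low control full reaction with DMSO / Times: compound-enzyme preincubation 20 min, reaction 120 min, detection 60 min, 25 °C / Repeats: one replicate per compound / Also added: human ARF1(Δ1-17)-GTP substrate / Measured by: Tracer-displacement fluorescence polarization with EDTA stop, 620/688 nm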
A3A deaminase: APOBEC3A ssDNA deaminase inhibitors, primary screen, selectivity assay for APOBEC3G inhibitor project, biochemical, FAM/TAMRA oligo cleavage fluorescence; recombinant A3A, FAM/TAMRA ssDNA deamination fluorescence; inhibition, % at 20 µM; 330,000 tested, 0.41% active;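 active means at least 40% inhibition at 20 µM here, with at most 30% in a related deaminase screen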;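 further: plate controls were A3A with DMSO for no effect and wells lacking A3A enzyme for full effect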
Target sequence (P31941 whole entry, looked up): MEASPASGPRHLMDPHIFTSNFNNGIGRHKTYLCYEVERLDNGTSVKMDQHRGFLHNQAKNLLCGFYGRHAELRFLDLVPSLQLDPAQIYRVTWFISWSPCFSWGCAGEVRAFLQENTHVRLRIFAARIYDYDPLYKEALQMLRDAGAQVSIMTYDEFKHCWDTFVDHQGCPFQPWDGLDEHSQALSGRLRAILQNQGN
A3G deaminase: APOBEC3G DNA deaminase inhibitors, primary screen, biochemical, fluorescence, single-stranded DNA substrate, uHTS; DNA dC->dU-editing enzyme APOBEC-3G (Homo sapiens), Q9HC16; recombinant A3G, ssDNA deamination FAM/TAMRA fluorescence; inhibition, % at 20 µM; 330,000 tested, 0.28% active; AID 493012, 2011;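 active means inhibition of at least 40% at 20 µM, with no more than 30% in the related APOBEC3A deaminase screen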;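 further: plate controls were DMSO wells with A3G for no effect and wells lacking A3G enzyme for full effect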
Target sequence (Q9HC16 whole entry, looked up): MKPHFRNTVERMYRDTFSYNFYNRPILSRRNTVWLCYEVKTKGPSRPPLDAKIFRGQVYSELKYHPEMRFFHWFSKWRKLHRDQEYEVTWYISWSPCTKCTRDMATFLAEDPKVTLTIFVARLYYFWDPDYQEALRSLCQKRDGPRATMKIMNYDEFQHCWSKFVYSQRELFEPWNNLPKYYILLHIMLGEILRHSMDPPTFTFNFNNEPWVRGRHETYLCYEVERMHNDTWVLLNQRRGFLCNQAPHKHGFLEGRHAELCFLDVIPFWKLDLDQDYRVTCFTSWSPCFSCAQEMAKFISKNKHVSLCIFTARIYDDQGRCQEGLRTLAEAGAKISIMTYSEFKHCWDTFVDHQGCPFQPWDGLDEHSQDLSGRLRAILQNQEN
ASAP1 GAP inh: inhibitors of human ASAP1 ArfGAP activity, primary screen, biochemical, fluorescence polarization; inhibition, % at 16.5 µM; Arf-GAP with SH3 domain, ANK repeat and PH domain-containing protein 1 (Homo sapiens), …; 360,000 tested, 0.19% active; ASAP1-stimulated ARF1 GTP hydrolysis, GDP FP detection; in the data active means inhibition above about 25%;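 further: 0% = vehicle with enzyme and substrate and 100% = no enzyme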
Mot1-301 SUMO: yeast Mot1-301 growth rescue at high temperature, primary screen, SUMOylation pathway inhibitor project, S. cerevisiae, ATP luminescence, 38.5C. 320,000 tested, 1% active. AID 2716, 2010. S. cerevisiae Mot1-301 growth rescue; percent above DMSO median, 100 means doubled. growth rescue, % at 18.8 µM;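 active means every valid replicate shows activation above 250% relative to neutral control wells; inactive means the rest, any valid replicate at or below 250%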;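 further: OY570 slx delta 5 strain wells were the positive control but not used for scaling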
* hit, by the source's call; . = no result shown.

SMILES | C2C12 statin | ARFGAP1 inhibitor | A3A deaminase | A3G deaminase | ASAP1 GAP inh | Mot1-301 SUMO
Oc1ccccc1/C=N/c1c(-c2ccco2)nc2ccccn12 | 102.2* | 1.6 | -2.5 | -5.7 | -15.6 | -25.3
CC1=NN(c2ccccc2)C(=O)/C1=C\c1ccc(Oc2ccc([N+](=O)[O-])cc2[N+](=O)[O-])cc1 | 10.5 | 24.7* | -3.0 | -3.9 | 12.7 | -6.3
O=C1CN(C(=O)COC(=O)Cc2ccccc2F)c2ccccc2N1 | -4.5 | -22.6 | -6.3 | -6.5 | -2.1 | 1.2
CCc1c(C)sc(NC(=O)c2ccoc2C)c1C(N)=O | -2.9 | -10.5 | -0.1 | 60.4* | -8.4 | -4.8
O=S(=O)(c1cccc(-c2nnc(-c3ccc(Br)cc3)o2)c1)N1CCCCCC1 | -26.7 | -7.2 | -3.9 | -5.4 | -1.6 | 7.4
COc1ccccc1-n1nnnc1SCC(=O)Nc1ccccn1 | 72.3* | 11.2 | 2.2 | 4.9 | -3.2 | 5.3
O=C(NC1CCN(Cc2ccccc2)CC1)C1COc2ccccc2O1 (stereo not given) | 14.3 | -19.4 | -0.3 | -7.0 | 10.9 | 273.3*
O=C(Nc1ccc2oc(-c3ccncc3)nc2c1)c1ccccc1 | 8.1 | 3.3 | 3.6 | -6.4 | 5.9 | 2.5
CCOc1ccccc1NC(=S)N1CCN(c2ccc(O)cc2)CC1 | 2.1 | 2.5 | -2.0 | -4.7 | 17.0 | 7.1
O=C(C[C@@H]1C[C@@H]2c3cc(NC(=O)CC4CC4)ccc3O[C@@H]2[C@@H](CO)O1)NCC1CC1 | 0.5 | . | . | . | . | .
O=C(Nc1nc(-c2ccccn2)cs1)c1ccc([N+](=O)[O-])o1 | 240.5* | 5.1 | 10.5 | 26.8 | 5.4 | 0.2
CCC(=O)N(C)C[C@H]1Oc2cc(C#CCN(C)C)ccc2S(=O)(=O)N([C@@H](C)CO)C[C@@H]1C | -2.7 | . | . | . | . | .
CCOC(=O)CCCCC(=O)c1[nH]c(=O)[nH]c1CSc1nc2ccccc2[nH]1 | 95.5* | 4.4 | -0.6 | 9.7 | 7.2 | -4.6
COc1ccc(NC(=O)N(C)C[C@H]2Oc3ccc(NS(=O)(=O)c4ccc(F)cc4)cc3CC(=O)N([C@@H](C)CO)C[C@@H]2C)cc1 | -1.5 | . | . | . | . | .
O=[N+]([O-])c1ccc(Sc2cccc3cccnc23)c([N+](=O)[O-])c1 | 73.3* | -5.0 | -1.0 | -5.6 | -2.0 | 19.5
C[C@@H]1CN([C@H](C)CO)C(=O)c2cc(NC(=O)Nc3ccccc3)ccc2O[C@H]1CN(C)S(C)(=O)=O | -10.7 | . | . | . | . | .
C[C@H]1CN([C@@H](C)CO)C(=O)c2cccc(NS(=O)(=O)c3cn(C)cn3)c2O[C@@H]1CN(C)CC1CC1 | 11.6 | . | . | . | . | .
O=C(COc1ccccc1F)NCCc1ccc2c(c1)OCCO2 | 125.7* | -6.0 | -3.7 | -8.4 | -15.5 | 24.9
C[C@@H]1CN([C@H](C)CO)C(=O)c2cc(C#C[C@@H](C)O)cnc2O[C@H]1CN(C)C(=O)c1ccccc1F | -2.0 | . | . | . | . | .
COc1ccc(S(=O)(=O)Nc2cc(C(=O)NCCC(C)C)ccc2N2CCOCC2)cc1 | 93.2* | -6.5 | 3.5 | -3.4 | 4.6 | -6.4
O=C(Nc1cccc(-c2cccc(F)c2)c1)C1CCN(CC2CCOC2)CC1 (stereo not given) | -17.9 | 10.0 | -2.9 | -4.5 | -3.9 | 270.3*
CSCC[C@H](NC(=O)C1CCC(CNC(=O)[C@@H]2CCCN2C(=O)OC(C)(C)C)CC1)C(=O)O (stereo not given in full) | 6.8 | -6.1 | -2.7 | -7.7 | 1.4 | 266.7
CC1OC(CC(=O)O)CC2=C1C(=O)c1c(O)cccc1C2=O (stereo not given) | . | -17.6 | . | . | 47.0* | .
COc1ccc(NC(=S)NCCc2ccccc2)c(OC)c1 | -27.0 | -5.6 | 5.3 | -1.4 | -0.5 | -1.5
CCCCn1c(=O)c(-c2ccccc2)c(O)c2ccccc21 | 120.0* | 0.0 | -4.0 | -4.7 | 14.6 | -3.0
SMILES | C2C12 statin | ARFGAP1 inhibitor | A3A deaminase | A3G deaminase | ASAP1 GAP inh | Mot1-301 SUMO
CCNC(=O)C[C@H]1CC[C@@H]2[C@H](COc3ccc(NC(=O)C4CCOCC4)cc3C(=O)N2C)O1 | 8.5 | . | . | . | . | .
Oc1[nH]c2ccc(Br)cc2c1N=NC(=S)Nc1ccc(F)cc1 | . | 2.1 | 1.1 | -3.2 | -3.3 | -7.6
CC(C(=O)O)n1c(C(F)(F)F)nc2ccccc21 (stereo not given) | 131.8* | 2.6 | -1.7 | -4.6 | -7.5 | -24.8
CCC(C)[C@H](NC(=O)NCc1ccccc1)C(=O)O (stereo not given in full) | 5.3 | -8.0 | 0.4 | -1.7 | 2.8 | -13.7
O=C(Nc1ccc(Cl)c(Cl)c1)O/N=C/c1ccncc1 | . | 6.9 | -7.9 | -6.5 | 10.1 | 517.4*
COC(=O)/C(=C\c1ccc(O)cc1)c1nc2ccccc2[nH]1 | . | 14.1 | -3.9 | 1.7 | 8.1 | -22.1
C=CCn1c(COc2ccc(Cl)cc2)nnc1SCC(=O)c1c(N)n(C)c(=O)n(C)c1=O | 101.4* | 11.3 | -0.1 | -1.8 | -1.4 | -16.3
Oc1[nH]c2ccccc2c1C=NCC1CCCO1 (stereo not given) | 121.3* | 17.1 | -0.6 | -6.5 | 4.4 | -4.2
O=C(Nc1ccccc1)N[C@H]1CC[C@@H](CCNS(=O)(=O)c2cccc(F)c2)O[C@@H]1CO | 1.4 | . | . | . | . | .
O=C(CSC1=Nc2ccccc2C2CC=NN12)NCc1ccco1 (stereo not given) | 97.7* | 1.6 | 6.3 | 3.8 | -7.4 | -10.1
CCCOc1ccccc1C1NC(=O)NC(C)=C1C(=O)OCCOC (stereo not given) | 0.5 | 5.7 | -16.9 | 4.3 | 4.4 | -11.7
CN1C(=O)c2cc(NC(=O)c3ccc(F)cc3)ccc2OC[C@H]2O[C@@H](CC(=O)NCC3CCCCC3)CC[C@@H]21 | 20.2 | . | . | . | . | .
CC(C)C12CN3CC(C(C)C)(CN(C1)C31C(=O)Nc3ccccc31)C2=O (stereo not given) | 90.0* | -9.1 | -0.7 | -4.3 | -9.6 | -3.2
Cn1c(=O)c2c(-c3ccccc3)n(Cc3cccnc3)cc2n(C)c1=O | . | -1.8 | -3.0 | -4.2 | 6.8 | 290.1*
Clc1ccc(/C=N/c2c(-c3ccco3)nc3ccccn23)cc1 | -2.9 | -2.4 | -1.0 | -2.9 | -3.8 | 162.6
C[C@@H]1CN([C@@H](C)CO)C(=O)c2cc(/C=C/c3ccccc3)cnc2O[C@@H]1CN(C)C(=O)Cc1cccnc1 | -10.5 | . | . | . | . | .
Cc1ccc(C(=O)c2c3ccccc3[n+]([O-])n2CCC(=O)O)cc1 | 79.6* | -2.2 | 0.4 | 0.3 | -3.5 | 15.1
C=CCNC(=O)C(C#N)c1nc2ccccc2nc1N1CCCCCC1 (stereo not given) | 85.7* | 1.7 | -3.8 | 0.0 | 3.2 | -8.8
